Source: PubChem BioAssay (Broad Institute)
FN deposition inh: fibronectin deposition inhibition | 350,000 tested, 0.086% active | AH1F fibroblasts, Alexa488-fibronectin deposition fluorescence, overnight | inhibition, % at 12.6 µM;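 active = mean inhibition across replicates of 30% or more, regardless of how many single replicates reach that level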;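 also: positive control wells lacked labelled fibronectin entirely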
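Schedule: 1 h cell adhesion before compound, then overnight fibronectin incubation; test system: AH1F fibroblast monolayer depositing Alexa488-labelled fibronectin into matrix; quantity: 10000 AH1F cells per well; probe or stimulus: fluorescent fibronectin at 24 nM final; signal: fluorescence, ex 485 nm, em 525 nm; evaluation: percent inhibition as loss of matrix-bound fibronectin fluorescence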
SIRT5 block: blocks human SIRT5 desuccinylation of peptide; 330,000 tested, 1.1% active; Purified SirT5, succinyl-peptide AMC, trypsin-coupled fluorescence; AID 652115; Q9NXA8; inhibition, % at 15 µM; in the data active = inhibition above about 15%
Target sequence (Q9NXA8 whole entry, looked up): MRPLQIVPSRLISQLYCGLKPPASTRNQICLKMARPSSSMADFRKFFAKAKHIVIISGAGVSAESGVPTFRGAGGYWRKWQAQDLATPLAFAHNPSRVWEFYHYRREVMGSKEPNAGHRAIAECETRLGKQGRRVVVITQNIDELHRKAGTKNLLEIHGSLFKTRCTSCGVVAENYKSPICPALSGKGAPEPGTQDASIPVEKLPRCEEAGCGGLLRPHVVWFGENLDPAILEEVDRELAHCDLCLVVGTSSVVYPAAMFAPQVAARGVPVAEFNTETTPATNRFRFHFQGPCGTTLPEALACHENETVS
ARNT TACC3 PPI: ARNT/TACC3 interaction disruption; Q9Y6A5; inhibition, % at 9.99 µM; 390,000 tested, 0.66% active; AlphaScreen His-ARNT PAS-B/GST-TACC3 binding, luminescence; TACC3 fragment carries E629A point mutation; AID 623870;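 active = mean inhibition of replicates at least 50% and at least half of replicates each reaching 50%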;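 also: 0% = complete ARNT plus TACC3 wells and 100% = ARNT alone without TACC3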
DENV2 CPE: inhibitors of DENV2 cytopathic effect | AID 651640 | DENV2-infected cells, cytopathic effect rescue, plate reader | 350,000 tested, 1.7% active | CPE inhibition, % at 9.99 µM; in the data active = CPE inhibition above about 20%, passing the limit was not always enough; tested in BHK-21 cells;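 also: 0% = median of neutral control wells and 100% = median of positive control wells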
XiGFP reactiv: X-chromosome reactivation activator; XiGFP mouse fibroblasts, % GFP-positive cells imaging, 3 d; cells co-treated with 5-aza-dC sensitizer; scaled so ellipticine positive control = 100%; activation, % at 7.58 µM; 360,000 tested, 0.055% active;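 active = mean normalized replicate activation at least 10% and every replicate at or above 10%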;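 also: 0% = median of on-plate neutral control wells and 100% = ellipticine 6 µM median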
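Material: XiGFP fibroblasts, SV40-immortalized. Buffer or medium: DMEM plus 5-aza-dC sensitizer. Compound: single concentration per compound, delivered by pin transfer. Times: 3 days compound exposure. Controls: ellipticine 6 µM.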
FGF22 binding: FGF22 (human) thermal shift binding; AID 651658; 340,000 tested, 1.5% active; Q9HCT0; recombinant FGF22 thermal shift, SYPRO orange fluorescence; percent of sucrose octasulfate shift, DMSO zero; activity (Tm shift, normalised), % at 9.99 µM;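 active = mean Tm shift, scaled 0 neutral to 100 positive control, at about 1.3% or above, every replicate too, limit read from the data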
Target sequence (Q9HCT0 whole entry, looked up): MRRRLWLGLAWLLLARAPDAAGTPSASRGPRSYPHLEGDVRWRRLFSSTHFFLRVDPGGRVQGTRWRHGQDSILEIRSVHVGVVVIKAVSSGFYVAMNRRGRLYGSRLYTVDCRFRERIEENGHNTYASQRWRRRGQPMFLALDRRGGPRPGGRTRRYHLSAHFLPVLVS
* marks the source's active call; other numbers are inactive results; x = no result shown. Compounds with a hit are over-represented: about 3.8% of the library has one in this group of screens.

SMILES	FN deposition inh	SIRT5 block	ARNT TACC3 PPI	DENV2 CPE	XiGFP reactiv	FGF22 binding
COc1cc(C(=O)NC(=S)NNC(=O)c2cnccn2)cc(OC)c1OC	0.1	x	65.0*	x	0.0	x
CC=Cc1ccc2n(c1=O)C[C@H]1[C@H](CO)[C@@H](C(=O)NCc3ccc(F)cc3)N(Cc3cncnc3)[C@@H]21 (mixture of isomers)	x	5.0	-2.5	1.2	0.0	0.1
O=C(COC(=O)C1CCC(=O)N1)Nc1ccccc1Br (stereo not given)	-2.6	-7.4	-14.9	-3.9	0.3	43.1*
CN(C1=C(N2CCCCC2)C(=O)c2ccccc2C1=O)c1ccccc1	-4.9	x	47.4*	x	x	x
O=C(NC(Cc1ccc(O)cc1)C(=O)O)c1ccco1 (stereo not given)	15.5	0.8	3.3	1.6	0.0	43.3*
CCCN1C[C@@H](C)[C@H](OC)CN(C)C(=O)c2cc(NC(=O)Nc3cccc(F)c3)ccc2OC[C@@H]1C	11.6	x	0.0	x	0.4	x
Cc1c(Cl)cccc1NC(=O)Cc1cccs1	-3.1	56.9*	-6.1	-6.6	0.0	-0.1
Cc1nc(N/N=C/c2cccc(F)c2)cc(N2CCOCC2)n1	10.3	-2.5	10.3	10.2	0.0	-0.1
C[C@@H]1CCCCO[C@@H](CN(C)C(=O)c2ccccc2)[C@H](C)CN([C@@H](C)CO)C(=O)c2cc(NC(=O)CCC(F)(F)F)ccc2O1	-3.4	-4.4	-8.7	1.6	0.2	0.1
COc1cc(NC(=O)c2cccc(C)c2)c(OC)cc1NC(=O)CN1CCCCC1	4.4	0.0	6.9	2.5	0.1	43.4*
N#Cc1ccc(-c2ccc3c(c2)[C@@H]2[C@@H](CCN2S(=O)(=O)c2ccccc2F)[C@H](CO)N3)cc1	28.7	x	-16.7	5.9	0.0	0.1
COC(=O)[C@H](Cc1ccccc1)NC(=O)NCc1ccc(C)cc1	0.0	-0.1	x	1.5	0.0	0.1
CC(C)CCC(O)(c1ccccc1)C(CN1CCOCC1)c1ccccc1 (stereo not given)	-3.7	0.7	2.3	29.8*	0.0	-0.1
O=C1c2ccccc2C(c2nnnn2Cc2ccccc2)N1Cc1ccco1 (stereo not given)	6.6	15.3*	x	-4.8	0.1	-0.3
CC1(C)CN=C(c2ccccc2)NC1	2.4	x	0.4	14.9	0.3	43.4*
O=C(O)Cc1cccc(=O)c(O)c1C(=O)O	x	x	93.2*	x	x	x
CO[C@@H]1CN(C)C(=O)c2ccc(NC(=O)NC(C)C)cc2OC[C@H](C)N(CCC(F)(F)F)C[C@H]1C	-5.3	7.9	-0.2	13.2	0.2	-0.4
CCN(CC)c1ccc2cc(C(=O)NCc3ccc(F)cc3)c(=N)oc2c1	x	-0.6	-36.4	26.3*	0.1	-0.1
COc1ccc(S(=O)(=O)N(C)C[C@H]2Oc3c(NC(=O)CCCCCC(=O)Nc4ccccc4N)cccc3C(=O)N([C@@H](C)CO)C[C@@H]2C)cc1	x	10.3	x	32.1*	0.0	-0.3
COc1ccc2c3c([nH]c2c1)[C@H](CO)N(C(=O)C1CC1)CC31CCN(C(=O)NC(C)C)CC1	x	x	x	-3.9	0.1	0.1
Cc1ccc(CNC(=O)N[C@@H](Cc2ccccc2)C(=O)O)cc1	2.2	17.0*	2.7	0.5	0.1	-0.1
O=C(CN1CCN(Cc2ccc(Cl)cc2)C1=O)NCc1cccs1	7.2	0.4	-3.3	-0.1	0.0	43.9*
Cc1cc(C(=O)OC2CCOC2=O)c2ccccc2n1 (stereo not given)	x	x	21.3	x	x	x
Cc1nonc1CN(C)C(=O)CC1C(=O)NCCN1Cc1c(F)cccc1Cl (stereo not given)	-22.6	-0.6	-7.0	-2.4	0.0	0.0
CCOc1cccc(-c2cc(N3CCN(CCO)CC3)n3nccc3n2)c1	-3.5	-0.9	x	-3.5	0.4	0.7
SMILES	FN deposition inh	SIRT5 block	ARNT TACC3 PPI	DENV2 CPE	XiGFP reactiv	FGF22 binding
CCOC(=O)C1CCN(c2c(C(=O)c3ccccc3)cnc3ccc(Cl)cc23)CC1	3.8	x	4.5	33.6*	0.0	0.0
CN(C(=O)CC1C(=O)NCCN1Cc1ccccc1F)C1CCOCC1 (stereo not given)	-8.9	-6.1	x	-2.8	0.0	0.0
CC(C)c1cn(CC[C@@H]2CC[C@H](NC(=O)C3CCOCC3)[C@H](CO)O2)nn1	x	-1.6	x	30.8*	4.8	x
CCN1/C(=C2\C(=O)N(C)C(=S)N2C)C=Cc2ccccc21	-4.4	-1.5	x	-2.4	0.0	43.1*
COc1ccccc1C1=NOC(COC(=O)c2ccc(Br)cc2)C1 (stereo not given)	5.1	-0.2	0.2	2.7	0.1	43.0*
O=C(CCN=C1NS(=O)(=O)c2ccccc21)OCC(=O)c1ccccc1Cl	x	16.0*	x	1.8	-0.1	-0.2
O=C(C[C@H]1C[C@@H]2c3cc(NC(=O)Nc4ccc(C(F)(F)F)cc4)ccc3O[C@@H]2[C@H](CO)O1)NC1CCCCC1	x	-0.7	-5.3	0.2	0.0	0.0
O=C(C1CC1)N1CC[C@@H]2[C@H]1c1cc(-c3ccc(F)cc3)ccc1N[C@@H]2CO	12.1	x	14.1	121.7*	0.1	0.1
Cc1ccc(-c2cc(=O)c3ccccc3[nH]2)cc1	-21.2	x	-4.6	x	0.2	0.0
O=C(CCN1CCCCC1)N[C@@H]1CC[C@@H](CCn2cc(-c3ccccc3)nn2)O[C@@H]1CO	x	0.1	10.2	2.0	0.3	0.2
C[C@@H]1CCCCO[C@H](CN(C)Cc2ccc(Cl)c(Cl)c2)[C@H](C)CN([C@@H](C)CO)C(=O)c2cc(NC(=O)c3ccccc3)ccc2O1	7.5	-0.3	-5.1	82.1*	0.1	0.1
CNc1nc(N)c([N+](=O)[O-])c(NCc2ccccc2)n1	6.8	-2.4	-4.3	76.1*	0.2	-0.3
Cc1cc(=O)[nH]c(NN=Cc2cc(Br)ccc2O)n1	20.0	-1.5	63.8*	2.0	0.2	-0.2
COc1ccc(S(=O)(=O)N(C)C[C@H]2OCCCC[C@H](C)Oc3ccc(NC(=O)Nc4ccc(F)cc4)cc3C(=O)N([C@H](C)CO)C[C@@H]2C)cc1	-16.8	16.6*	-10.7	2.3	0.2	0.3
Cc1nn(C)cc1NC(=O)C[C@H]1CC[C@H]2[C@H](COc3ccc(NC(=O)C(C)C)cc3C(=O)N2C)O1	-10.7	x	-22.6	-3.7	0.3	0.0
COc1ccc(S(=O)(=O)N2CCOCC2)cc1NC(=O)COC(=O)c1ccc([N+](=O)[O-])s1	x	x	30.1*	x	x	x
COCC(=O)Nc1ccc2c(c1)[C@@H]1C[C@@H](CC(=O)N(C)C)O[C@H](CO)[C@@H]1O2	-2.6	x	x	18.1	0.0	-0.2
